From ChEMBL document CHEMBL1914307, “Small molecular CD4 mimics as HIV entry inhibitors” (Bioorg Med Chem, 2011) come the findings set out here.

A word on the CC50: it is the concentration giving 50% cytotoxicity. A lower CC50 goes with greater toxicity to the cells. For orientation: IC50 means the concentration that inhibits the measured activity by half.

Data set [1] can be described thus: Cytotoxicity against mock-infected human PM1 cells expressing CCR5 by WST-8 assay. Format: cell-based. The gist of the method:
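Viability of mock-infected PM1/CCR5 cells determined by WST-8; CC50 = concentration reducing viability by half; mean of at least three independent experiments.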

Data set [2] can be described thus: Selectivity index, ratio of CC50 for mock-infected human PM1 cells expressing CCR5 to IC50 for R5 tropic HIV1 YTA infected in human TZM-bl cells. It counts as functional. The gist of the method:
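SI calculated as CC50 (WST-8 viability, mock-infected PM1/CCR5 cells) divided by IC50 (beta-galactosidase reduction after single-round YTA infection of TZM-bl cells).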

The test system of the next data set is PM1. Kind of data set: Induction of gp120 conformational change in R5 tropic Human immunodeficiency virus 1 subtype B isolate JR-FL infected in human PM1 cells assessed as binding of anti-HIV1 mAb 4C11 measuring mean fluorescence intensity at 100 uM preincubated for 15 mins by FACS analysis using antibody staining (reference value: 14.94 fluorescence intensity). It counts as cell-based. The gist of the method:
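Env-expressing PM1 cells were pretreated with the CD4 mimic, then stained with the CD4-induced anti-envelope mAb 4C11 at 4 °C for 15 min. Cells were washed in PBS and detected with FITC-conjugated goat anti-human IgG. The read-out was flow cytometry on gated PM1 cells, giving the mean fluorescence intensity of 4C11. Anti-human CD19 served as the control antibody. Data are representative of at least two independent experiments.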
(A flow cytometer gives signals particle by particle.)

Data set [3] deals with Human immunodeficiency virus 1. In words: Antiviral activity against R5 tropic HIV1 YTA infected in human TZM-bl cells assessed as beta-galactosidase activity preincubated for 15 mins before infection measured after 2 days by single-round assay using luminometry. Particulars: Human immunodeficiency virus 1, YTA. Format: functional, organism-based. The gist of the method: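 Single-round infection of TZM-bl cells with R5 YTA virus; beta-galactosidase read as relative light units; IC50 = concentration giving 50% reduction vs virus control wells; mean of at least three independent experiments.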

The test system of data set [4] is Human immunodeficiency virus 1. Kind of data set: Antiviral activity against HIV1 infected in human PM1 cells expressing CCR5 assessed as inhibition of virus-induced cytopathogenicity by multi-round assay. Format: functional, organism-based. Particulars: Human immunodeficiency virus 1, PM1. The gist of the method: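 HIV-1-induced cytopathogenicity measured in PM1/CCR5 cells over multiple rounds of infection; IC50 from inhibition of cytopathic effect; mean of at least three independent experiments.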
A general note: Protection from cytopathic effect is a common read-out in antiviral testing.

Data set [5] can be described thus: Ratio of compound CC50 to NBD-556 CC50 for mock-infected human PM1 cells expressing CCR5 by WST-8 assay. It counts as ADME, cell-based. (Formazan colour is commonly taken as a measure of viable cells.)

`O=C(Nc1ccc(F)cc1)C(=O)Nc1ccc(Cl)cc1` showed a CC50 in data set [1] above 500 µM. In data set [2], the “Ratio CC50/IC50” value is listed as above 160. In addition, the Flu intensity with PM1 amounted to 15.2. Also, in data set [3], the IC50 is 3.1 µM.
Consider `O=C(Nc1ccc(Cl)cc1)C(=O)Nc1ccc(Br)cc1`, for which the CC50 in data set [1] was above 500 µM. In addition, the 50% inhibitory concentration (IC50) in data set [3] was above 100 µM.
For the compound `O=C(Nc1ccc(Cl)cc1)C(=O)NC1CCN(C(=O)c2ccccc2)CC1`, the Flu intensity in the data set on PM1 is 17.8. Further, the IC50 in data set [3] was found to be 5.1 µM.
In turn, `O=C(Nc1ccc(Cl)cc1)C(=O)NC1CCN(C(=O)Nc2ccccc2)CC1` yielded a CC50 in data set [1] of 6.2 µM. In addition, the “Ratio CC50/IC50” value in data set [2] was determined as 0.56. Also, the IC50 in data set [3] stood at 11 µM.
As to `O=C(Nc1ccc(Cl)cc1)C(=O)Nc1ccc(Cl)cc1`, the CC50 in data set [1] was above 500 µM. For the same compound, the IC50 in data set [3] is above 100 µM.
`NC(=O)N1CCC(NC(=O)C(=O)Nc2ccc(Cl)cc2)CC1` returned a 50% cytotoxic concentration (CC50) in data set [1] of 310 µM. Further, in data set [2], the “Ratio CC50/IC50” value was 37. The Flu intensity with PM1 was 16. In addition, the half-maximal inhibitory concentration (IC50) in data set [3] came out at 8.3 µM.
`CC1(C)CC(NC(=O)C(=O)Nc2ccc(Cl)cc2)CC(C)(C)N1` had a CC50 in data set [1] of 35 µM. Besides, the “Ratio CC50/IC50” value in data set [2] came to 57. Besides, the IC50 in data set [4] worked out at 0.9 µM; in data set [3], 0.61 µM. The Flu intensity in the data set with PM1 was found to be 23.1.
The compound `O=C(NCCc1ccccn1)C(=O)Nc1ccc(Cl)cc1` showed a CC50 in data set [1] of 480 µM. Further, the “Ratio CC50/IC50” value in data set [2] was determined as 24. In addition, the Flu intensity in the data set with PM1 is 15.4. In addition, the IC50 in data set [3] stood at 19.8 µM.
In the same order, the values of `NC(=S)N1CCC(NC(=O)C(=O)Nc2ccc(Cl)cc2)CC1` are 42 µM, 7.6, 20.2 and 5.5 µM.
As for `N=C(N)N1CCC(NC(=O)C(=O)Nc2ccc(Cl)cc2)CC1.O=C(O)C(F)(F)F`, in data set [1], the CC50 is 72 µM. Besides, the “Ratio CC50/IC50” value in data set [2] was determined as 12. Besides, in the data set on PM1, the Flu intensity turned out to be 20.9. In addition, in data set [3], the IC50 is 6.1 µM.
Turning to `O=C(Nc1ccc(Cl)cc1)C(=O)NC1CC2(CCCCC2)NC2(CCCCC2)C1` (configuration not stated), the CC50 in data set [1] came out at 120 µM. The “Ratio CC50/IC50” value in data set [2] came out at 176. For the same compound, the IC50 is 0.56 µM in data set [4] and 0.68 µM in data set [3]. Further, the selectivity ratio in data set [5] came out at 4. Also, the Flu intensity in the data set on PM1 came to 22.2.
`Cc1ccc(NC(=O)C(=O)NC2CC(C)(C)NC(C)(C)C2)cc1`: in data set [1], the CC50 is 260 µM. Moreover, the “Ratio CC50/IC50” value in data set [2] came out at 31. In data set [3], the IC50 is 8.4 µM.
Regarding `O=C(Nc1ccc(Cl)cc1)C(=O)NC1CCNCC1`, the midpoint of cytotoxicity in data set [1], the CC50, lay at 51 µM. Moreover, the “Ratio CC50/IC50” value in data set [2] is on record as 7.3. Moreover, the Flu intensity with PM1 was 20.5. In data set [3], the concentration for half-maximal inhibition (IC50) was determined as 7 µM.
